For assay [1], the system named is KB. In words: Cytotoxicity against human KB cells after 48 hrs by sulforhodamine B based ELISA. It is filed as functional. Summed up:
(§1)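 Lines were grown in DMEM with 10% FBS and 2 mM L-glutamine, plated at densities set by doubling time, and held 24 h at 37 °C, 5% CO2. Drugs were tested at 0.1, 1, 10 and 100 µM in triplicate wells for 48 h. Cells were fixed with cold TCA (10% final) for 60 min at 4 °C, stained 20 min with 0.4% SRB in 1% acetic acid, and eluted with 10 mM Tris base. A540 was read with a 690 nm reference. GI50 came from [(Ti−Tz)/(C−Tz)]×100 = 50; runs were repeated three times.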
A general note: ELISA stands for enzyme-linked immunosorbent assay.

The subject of assay [2] is COLO 205. In words: Cytotoxicity against human COLO205 cells after 48 hrs by sulforhodamine B based ELISA. Type of assay: functional. Particulars: COLO 205, 48 h. Summed up:
as §1

Assay [3] deals with A549. In words: Cytotoxicity against human A549 cells after 48 hrs by sulforhodamine B based ELISA. It is filed as functional. Particulars: A549, 48 h. Summed up:
as §1

Assay [4] deals with A2780. The assay can be described thus: Cytotoxicity against human A2780 cells after 48 hrs by sulforhodamine B based ELISA. It is filed as functional. Particulars: A2780, 48 h. Put shortly:
as §1

Assay [5] can be described thus: Inhibition of tubulin polymerization at 3 uM after 1 hr fluorescence analysis relative to control. Summed up:
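The cell-free fluorescence kit assay used PEM buffer, 1 mM GTP and compound at 3 µM final. Polymerization was followed as reporter incorporation into microtubules, read at 460 nm emission for 1 h at 37 °C, with podophyllotoxin as the positive control. Percent inhibition was expressed relative to the untreated control.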

Assay [6] deals with T1, Tubulin (Homo sapiens) (UniProt P68371+Q9H4B7+P0DPH7+P68366+Q13509+Q71U36+P04350+Q3ZCM7+P07437+P68363+Q9BQE3+Q6PEY2+Q13885+Q9BVA1+Q9BUF5). The assay can be described thus: Inhibition of tubulin polymerization in human A549 cells assessed as disrupted microtubule organization at 5 uM after 48 hrs by immunohistochemistry. It is filed as cell-based. Summed up:
(§2)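 A-549 cells on glass coverslips were treated 48 h with compound at 5 µM or podophyllotoxin at 1 µM. They were fixed in 3% paraformaldehyde/0.02% glutaraldehyde in PBS, permeabilized in −20 °C methanol, and blocked 1 h in 1% BSA. Staining used a mouse monoclonal anti-tubulin antibody and an FITC-conjugated secondary. Microtubule network integrity was assessed by confocal microscopy.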

Assay [7] has as its target T1, Tubulin (Homo sapiens). The assay can be described thus: Inhibition of tubulin polymerization in human A549 cells assessed as disrupted microtubule organization at 1 uM after 48 hrs by immunohistochemistry. Type of assay: cell-based. Put shortly: as §2
The subject of assay [8] is A549. In words: Cell cycle arrest in human A549 cells assessed as accumulation at G1 phase at 10 uM after 48 hrs using propidium iodide staining by flow cytometry (reference value: 71.6%). It is filed as functional. A general note: Flow cytometry measures light scatter and fluorescence of single cells or particles in a stream.
In assay [9] the test system is A549. The assay can be described thus: Cell cycle arrest in human A549 cells assessed as accumulation at G2/M phase at 10 uM after 48 hrs using propidium iodide staining by flow cytometry (reference value: 23.1%). It is filed as functional.
For assay [10], the system named is A549. The assay can be described thus: Cell cycle arrest in human A549 cells assessed as accumulation at S phase at 10 uM after 48 hrs using propidium iodide staining by flow cytometry (reference value: 5.2%). It is filed as functional.
Assay [11] deals with A549. In words: Induction of apoptosis in human A549 cells assessed as activation of caspase 3 at 5 uM after 48 hrs by fluorimetric assay relative to control. Type of assay: functional. Summed up:
(§3)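 A-549 cells in 6-well plates at 60–80% confluence were given compound at 5 µM, with podophyllotoxin at 1 µM as the positive control. The methods give 24 h incubation; the legend gives 48 h. Cells were scraped, lysed by syringe in lysis buffer on ice 10–20 min, and spun at 13,200 rpm for 20 min at 4 °C. The supernatant was assayed fluorimetrically with an AMC-conjugated caspase-3 substrate. Values are the mean ± SD of two experiments, each in triplicate.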

Assay [12] concerns MCF7. The assay can be described thus: Cytotoxicity against human MCF7 cells after 48 hrs by sulforhodamine B based ELISA. Type of assay: functional. Particulars: MCF7, 48 h. Put shortly:
as §1

The subject of assay [13] is A549. In words: Cell cycle arrest in human A549 cells assessed as accumulation at G1 phase at 1 uM after 48 hrs using propidium iodide staining by flow cytometry (reference value: 71.6%). It is filed as functional.
Assay [14] concerns A549. The assay can be described thus: Cell cycle arrest in human A549 cells assessed as accumulation at G2/M phase at 1 uM after 48 hrs using propidium iodide staining by flow cytometry (reference value: 23.1%). Type of assay: functional.
Assay [15] concerns A549. In words: Cell cycle arrest in human A549 cells assessed as accumulation at S phase at 1 uM after 48 hrs using propidium iodide staining by flow cytometry (reference value: 5.2%). Type of assay: functional.
In assay [16] the test system is A549. The assay can be described thus: Induction of apoptosis in human A549 cells assessed as activation of caspase 3 at 1 uM after 48 hrs by fluorimetric assay relative to control. It is filed as functional. Summed up: as §3

23 compounds from ChEMBL document CHEMBL1764951, “Synthesis of a new 4-aza-2,3-didehydropodophyllotoxin analogues as potent cytotoxic and antimitotic agents” (2011) can be followed below.

As a reminder, the GI50 is the concentration that inhibits growth by half. A high value points to less potent growth inhibition. Broadly, the inhibition is how much of the control response was suppressed.

Structures are written as SMILES. Where a name gives a salt, the structure may show the parent alone. The source made the active and inactive calls. The calls are words filed in the database; no cut-off is given here.

In the case of `COc1cc(C2C3=C(COC3=O)Nc3ccc4cc[nH]c4c32)cc(OC)c1OC` (stereo not drawn), the GI50 in [1] turned out to be 2000 nM; in [2] it was 2300 nM; in assay [3] it was 2400 nM; in assay [4], 2700 nM.
For `COc1cc(C2C3=C(COC3=O)Nc3ccc4ncsc4c32)cc(OC)c1OC` (stereo not drawn), the GI50 came out at 2100 nM in assay [1], 2500 nM in assay [2], 2400 nM in [3] and 2300 nM in assay [4]. Besides, the inhibition in [5] worked out at 49.4%. Moreover, the inhibition result in [6] and in assay [7] was “Active” throughout. In addition, the Activity in assay [8] was determined as 42.4%; in [9] it was 53.1%; in assay [10], 4.4%. The “fold change (FC)” value in assay [11] came out at 2.
Consider `COc1cc(C2C3=C(COC3=O)Nc3c2cc(OC)c(OC)c3OC)ccc1O` (stereo not drawn), for which halving of growth in [12] (GI50) required 2900 nM. That is a single-digit micromolar value.
As for `COc1nc2c(c(OC)n1)C(c1ccc(F)c(OC)c1)C1=C(COC1=O)N2` (stereo not drawn), the GI50 was determined as 2200 nM in [1] and 2600 nM in assay [3].
`COc1cc(C2C3=C(COC3=O)Nc3ccc4nc(C)sc4c32)ccc1[N+](=O)[O-]` (stereo not drawn): the GI50 in assay [12] turned out to be 150 nM.
In turn, `COc1ccc(C2C3=C(COC3=O)Nc3onc(-c4ccc(Cl)cc4)c32)cc1O` (stereo not drawn) gave a GI50 in [1] of 2700 nM.
With `COc1nc2c(c(OC)n1)C(c1cc(OC)c(OC)c(OC)c1)C1=C(COC1=O)N2` (stereo not drawn), the GI50 in assay [12] was 2400 nM; in assay [1] it was 170 nM; in assay [2], 160 nM; in assay [3], 2100 nM. In assay [5], this compound returned an inhibition of 63.7%. Also, the inhibition result in [6] and in [7] was “Active” throughout. Also, the Activity is 38.9% in assay [8], 48.2% in [9] and 12.7% in [10]. Moreover, the “fold change (FC)” value in assay [11] amounted to 2.
Take `COc1cc(C2C3=C(COC3=O)Nc3ccc4cc[nH]c4c32)ccc1O` (stereo not drawn): the GI50 was found to be 2300 nM in assay [12] and 2500 nM in assay [2].
Regarding `COc1cccc2c1C(=O)c1c(O)c3c(c(O)c1C2=O)C[C@@](O)(C(=O)CO)C[C@@H]3O[C@H]1C[C@H](N)[C@H](O)[C@H](C)O1` [DOXORUBICIN HYDROCHLORIDE], the 50% growth inhibitory concentration (GI50) in assay [12] was 130 nM; in assay [1], 130 nM; in [2], less than 100 nM; in assay [3], less than 100 nM; in assay [4], less than 100 nM.
For `COc1ccc(C2C3=C(COC3=O)Nc3ccc4cc[nH]c4c32)cc1O` (stereo not drawn), the GI50 is 2900 nM in assay [12]; 2200 nM in assay [1]; 190 nM in assay [2]; 2300 nM in assay [3]; 2700 nM in assay [4].
Consider `COc1cc(C2C3=C(COC3=O)Nc3ccc4cn[nH]c4c32)ccc1O` (stereo not drawn), for which the GI50 in [12] and in [2] was 2000 nM throughout.
Regarding `COc1cc(C2C3=C(COC3=O)Nc3ccc4cc(C)[nH]c4c32)ccc1F` (stereo not drawn), the GI50 amounted to 2600 nM in [12], 2100 nM in assay [3] and 2400 nM in [4]. Besides, the inhibition in assay [5] was 45.3%. In addition, the inhibition result in assay [6] and in assay [7] was “Active” in each case. Further, the Activity in assay [8] stood at 35.4%; in [9], 55.6%; in [10] it was 8.8%. Further, the “fold change (FC)” value in assay [11] was found to be 2.
As to `COc1cc([C@@H]2c3cc4c(cc3[C@H](O)[C@H]3COC(=O)[C@H]23)OCO4)cc(OC)c1OC` [PODOFILOX], the inhibition in assay [5] is 80.7%. For the same compound, the inhibition result in assay [6] and in assay [7] was “Active” in each case. The Activity in assay [13] was determined as 31.4%; in assay [14], 61.5%; in [15], 7.1%. The “fold change (FC)” value in assay [16] is reported as 4.
In assay [1], `COc1cc(C2C3=C(COC3=O)Nc3ccc4cc(C)[nH]c4c32)cc(OC)c1OC` (stereo not drawn) returned a GI50 of 2000 nM.
Consider `COc1ccc(C2C3=C(COC3=O)Nc3ccc4cn[nH]c4c32)cc1O` (stereo not drawn), for which the concentration for 50% growth inhibition (GI50) in assay [2] turned out to be 2600 nM.
In turn, `COc1ccc(C2C3=C(COC3=O)Nc3ccc4nn[nH]c4c32)c(F)c1` (stereo not drawn) displayed a GI50 in assay [12] of less than 100 nM.
`COc1cc(C2C3=C(COC3=O)Nc3ccc4nn[nH]c4c32)cc(OC)c1OC` (stereo not drawn): in assay [1], it took 2900 nM to inhibit growth by half (GI50).
As to `COc1cc([C@@H]2c3cc4c(cc3[C@@H](O[C@@H]3O[C@@H]5CO[C@@H](C)O[C@H]5[C@H](O)[C@H]3O)[C@H]3COC(=O)[C@H]23)OCO4)cc(OC)c1O` [ETOPOSIDE], the GI50 in [12] was 2100 nM; in assay [1], 300 nM; in assay [2] it was 130 nM; in assay [3], 3080 nM; in [4], 1300 nM.
Regarding `COc1ccc(C2C3=C(COC3=O)Nc3ccc4cc(C)[nH]c4c32)c(F)c1` (stereo not drawn), the GI50 in assay [12] was less than 100 nM; in assay [1], 2200 nM; in assay [2], 2700 nM; in assay [4], 2300 nM.
`COc1ccc(C2C3=C(COC3=O)Nc3ccc4cc[nH]c4c32)cc1[N+](=O)[O-]` (stereo not drawn) returned a GI50 in assay [2] of 2400 nM.
`COc1ccc(C2C3=C(COC3=O)Nc3ccc4nc(S)[nH]c4c32)cc1O` (stereo not drawn) displayed a GI50 in [12] of 2700 nM.
Take `COc1cc(C2C3=C(COC3=O)Nc3ccc4cn[nH]c4c32)ccc1F` (stereo not drawn): the values for the GI50 in [12] and in [3] were 2700 nM and 2300 nM, respectively.
For the compound `COc1cc(C2C3=C(COC3=O)Nc3ccc4cc[nH]c4c32)ccc1F` (stereo not drawn), the 50% growth inhibitory concentration (GI50) in assay [12] was 2100 nM; in [1] it was 170 nM; in assay [3], 2200 nM; in [4], 2300 nM.
